# CHRM4 PAM: potentiates acetylcholine response at human M4 receptor; CHO-K1 hM4/Gqi5, Fluo-8 calcium fluorescence, ACh EC20; 0% = ACh EC20, 100% = maximal ACh; AID 624126; activation, % at 3 µM; 360,000 tested, 0.4% active; P08173;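 active means activation above its plate's cutoff, the mean activation of sample wells plus 3 SD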
# Target sequence (P08173 whole entry, looked up): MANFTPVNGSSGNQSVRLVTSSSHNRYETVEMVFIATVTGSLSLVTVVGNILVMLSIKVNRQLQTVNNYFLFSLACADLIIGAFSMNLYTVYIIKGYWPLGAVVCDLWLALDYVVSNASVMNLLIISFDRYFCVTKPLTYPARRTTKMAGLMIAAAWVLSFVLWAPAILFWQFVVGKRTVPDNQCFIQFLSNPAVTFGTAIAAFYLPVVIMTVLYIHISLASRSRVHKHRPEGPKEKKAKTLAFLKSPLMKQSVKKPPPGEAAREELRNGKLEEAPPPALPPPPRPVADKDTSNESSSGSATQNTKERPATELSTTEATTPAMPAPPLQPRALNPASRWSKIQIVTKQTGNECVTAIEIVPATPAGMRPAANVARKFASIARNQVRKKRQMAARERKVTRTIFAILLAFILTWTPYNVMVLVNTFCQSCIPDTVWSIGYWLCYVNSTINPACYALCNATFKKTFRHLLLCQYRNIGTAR
# CHRM4 antagonist: blocks acetylcholine activation of human M4 receptor; P08173; CHO-hM4 cells, ACh EC80, Fluo-8 calcium fluorescence; inhibition, % at 3 µM; 360,000 tested, 0.73% active; AID 624125;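 active means inhibition above its plate's cutoff, the mean inhibition of sample wells plus 3 SD, cut at about 27% in these data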;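 further: 0% = acetylcholine EC80 with DMSO and 100% = DMSO without agonist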
# CHRM5 PAM: positive allosteric modulators of human muscarinic M5 receptor. P08912. CHO-K1 hM5, Fluo-8 calcium, ACh EC20 PAM; 0% = ACh EC20, 100% = ACh EC100. activation, % at 3 µM. 360,000 tested, 0.3% active. AID 624038;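 active means activation above the run cutoff, the mean activation of all test compounds plus 3 SD, cut at about 18% in these data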
#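 Measured by: Fluo-8 calcium fluorescence; material: human M5 receptor in CHO-K1 cells; schedule: Post-acetylcholine fluorescence recording 140 s; benchmarks: low control EC20 acetylcholine (0%), high control EC100 acetylcholine (100%); read-out: Max/basal fluorescence ratio as % of EC20–EC100 ACh window; compound: single dose, 3 µM nominal final test concentration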
# CHRM4 agonist: agonists of human muscarinic M4 receptor (CHRM4); P08173; CHO-K1 hM4/Gqi5, Fluo-8 calcium fluorescence; vehicle 0%, full acetylcholine response 100%; activation, % at 3 µM; 360,000 tested, 0.14% active; AID 624127;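 active means activation above the run mean over all test wells plus 3 SD, cut at about 32% in these data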;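 further: peak over basal fluorescence ratio per well then scaled between controls; 0% = DMSO wells and 100% = acetylcholine at EC100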
# M5 antag: CHRM5 antagonism in calcium assay | P08912 | CHO-hM5 cells, Fluo-8 calcium fluorescence, ACh EC80 | inhibition, % at 3 µM | 360,000 tested, 0.59% active;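 active means inhibition above a per-plate cutoff, the mean of that plate's test compounds plus 3 SD, cut at about 27% in these data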;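 further: 0% = acetylcholine EC80 with DMSO and 100% = DMSO without agonist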
# CHRM5 agonist: agonists of human muscarinic M5 receptor (CHRM5) | CHO-K1 hM5 cells, Fluo-8 calcium fluorescence; 0% DMSO wells, 100% maximal acetylcholine response | 360,000 tested, 0.19% active | activation, % at 3 µM | AID 624037;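 active means activation above the run's mean over test compounds plus 3 SD, cut at about 23% in these data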;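 further: signal is peak over basal fluorescence ratio across the kinetic read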
# Numbers without * were called inactive. Hits are enriched below; roughly 1.8% of the tested compounds scored in any of these assays.
SMILES,CHRM4 PAM,CHRM4 antagonist,CHRM5 PAM,CHRM4 agonist,M5 antag,CHRM5 agonist
CCC1([N+](=O)[O-])COC(c2ccc(Cl)cc2)OC1 (configuration not stated),27*,-10,9,2,2,-2
COc1ccc(CCNc2ncnc3c2nnn3Cc2ccccc2)cc1OC,-8,3,-9,8,4,4
CCc1ccc(N2CC(C(=O)N3CCN(c4ccccn4)CC3)CC2=O)cc1 (configuration not stated),26*,-24,0,1,0,3
COc1ccc(/C=N/NC(=O)CN2CCCc3ccccc32)c(OC)c1,2,-5,2,1,0,-8
Cc1cc(C)c(CSc2ncc(-c3ccc([N+](=O)[O-])cc3)[nH]2)c(C)c1,-13,36*,-14,4,19,-3
NC(=O)CN1CCOCCOCCN(CC(N)=O)CCOCCOCC1,3,101*,5,0,-5,1
CCCCN(CCCC)CCCN1CC(=O)N2[C@@H](Cc3c([nH]c4ccccc34)C2(C)C)C1=O,-19,86*,0,2,-2,-9
O=C(c1ccc(-c2nc3ccccc3s2)o1)N1CCN(c2ccccc2O)CC1,-5,-1,-17,9,34*,-5
Cc1ccc(CN2CCNC(=O)C2CC(=O)NC2CCCCCC2)cc1 (configuration not stated),2,0,0,0,15,-5
CCN(CC)CCN1C(=O)C(=O)/C(=C(/O)c2c(C)[nH]c(C(=O)OC)c2C)C1c1ccccc1 (configuration not stated),30*,1,3,1,4,-2
COc1ccc(C(O)(CCc2ccccc2)CCN2CCCCC2)cc1 (configuration not stated),-14,1,-15,2,16,-11
Cc1cccc(C)c1OCCCCN1CCNCC1,8,-9,4,3,5,0
O=C(COC(=O)Cc1ccsc1)Nc1cccc(F)c1,11,2,2,0,12,0
CC(C)c1ccc(CN2CCC(C)(Oc3ccc(Cl)cc3)C2)cc1 (configuration not stated),0,-3,-3,0,-4,-2
CCc1ccc(N/C(SC)=C(/C#N)C(N)=O)cc1,3,-11,-4,-1,-5,2
Cc1cc(=O)[nH]c(SCC(=O)N2CCN(C(c3ccccc3)c3ccccc3)CC2)n1,-17,20,-24,0,32*,-8
NC(=O)c1ccc[n+](CCC[n+]2cccc(C(N)=O)c2)c1,16,-16,1,1,-9,-1
COc1ccccc1NC(=O)CSc1nnc(COc2ccccc2C)o1,-24,100*,4,3,6,-4
COc1ccc(NC(=O)c2nc(S(=O)(=O)Cc3cccc(C)c3)ncc2Cl)c(OC)c1,-7,11,-5,0,17,-3
O/N=C/c1cccc[n+]1CCCCCC[n+]1ccccc1/C=N/O,-9,13,3,0,3,-21
CC(C)Oc1ccc(S(=O)(=O)N2CCOCC2)cc1NC(=O)CC1CC2CCC1C2 (configuration not stated),3,6,-1,-1,2,1
CC1(Oc2ccccc2-c2ccno2)CCN(Cc2csc3ccccc23)C1 (configuration not stated),-8,33*,-5,1,4,-1
O=C(O)c1cc([N+](=O)[O-])ccc1NCCCc1ccccc1,2,-1,-15,4,6,35*
CC(C)(C)c1ccc(OCC(=O)N2CCN(c3ncccn3)CC2)cc1,1,3,-10,6,-1,0
Cn1c(N)c(C(=O)NCc2ccccc2)sc1=S,36*,-2,0,2,9,-2
SMILES,CHRM4 PAM,CHRM4 antagonist,CHRM5 PAM,CHRM4 agonist,M5 antag,CHRM5 agonist
COc1cccc(C(O)c2ncc(-c3ccccc3OC)[nH]2)c1 (configuration not stated),6,0,3,1,1,1
CN(C)CCOC1(Cc2ccc(F)cc2)CCC(C(C)(C)C)CC1 (configuration not stated),1,-10,19*,13,-22,16
O=C(NCC(F)(F)F)c1ccc(S(=O)(=O)Nc2ccccc2N2CCCC2)cc1,2,-7,1,3,15,2
CC(=O)Nc1ccc2ccccc2c1,11,6,0,1,-4,2
COc1ccccc1NC(=O)CN(c1ccccc1)S(=O)(=O)c1ccccc1,-7,-18,16,2,8,-2
CN(C)CC(=O)N[C@@H]1C=C[C@@H](CC(=O)NCCN2CCCCC2)O[C@@H]1CO,12,-19,10,2,-13,1
COc1ccc(-c2csc(NC(=O)CSc3nc(C)nc4sc(C(=O)O)c(C)c34)n2)cc1,-4,3,-7,0,15,0
c1ccc2oc(SCc3cn4ccsc4n3)nc2c1,-17,38*,-6,0,7,-13
CCC(=O)N1CCc2cc(Br)cc(S(=O)(=O)CCC(=O)NCC3CCCO3)c21 (configuration not stated),-2,3,19*,1,-12,10
CC1CCC2C(=O)N(c3ccc(NC4CCN(Cc5ccccc5)CC4)c([N+](=O)[O-])c3)C(=O)C2C1 (configuration not stated),-59,29*,-36,4,24,-18
COC(=O)[C@@]12C[C@@H](CC(=O)NCc3cccc(C(F)(F)F)c3)C(=O)N(CCc3ccc(OC)c(OC)c3)C1=CCC(C)(C)C2,-15,27*,-13,33*,19,4
O=C(N/N=C/c1ccc(F)cc1)c1ccc(OCc2ccccc2)cc1,-3,12,-3,1,1,-2
CC(C)C1C(=O)N(Cc2cn(Cc3ccco3)nn2)CCS(=O)(=O)N1Cc1ccc(-c2cccc(N(C)C)c2)cc1 (configuration not stated),18*,-14,6,-2,-5,0
CCN1C(=O)/C(=C/C=C2/SCCN2C)SC1=S,-6,0,-12,4,-2,5
Cc1cc(C)nc(NS(=O)(=O)c2ccc(NC(=O)CSc3nc4ccccc4[nH]3)cc2)n1,11,-1,2,0,0,-3
